Results as given in article PMC7223318 (Drug Delivery and Translational Research, 2020).
No end group written: not given here.

Tested on: ARPE-19 cells
Assay: Cellular uptake of FITC-labelled peptides, confocal microscopy
Assay type: in vitro ADME, human
Conditions: 1 h, 37 °C, confocal microscopy (Fig. 2)
How it was run: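 ARPE-19 cells (DMEM/F-12 GlutaMAX, 10% FBS, 1% AA) were seeded at 2 × 10^5 cells/ml in chamber slides and grown two nights. FITC-labelled peptides were applied for 1 h at 37 °C, 5% CO2, in culture medium or in hypoxic HAIR solution (K-gluconate/Na-gluconate/NMDG-based, bicarbonate). Cells were then PBS-washed, fixed in 4% formaldehyde, DAPI-counterstained and imaged by confocal microscopy.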

KQIEIKKFK [Gap19]
cellular uptake in hypoxic ARPE-19 cells (HAIR solution (hypoxia), FITC-labelled Gap19 100 μM or XG19 5 μM): undetectable
cellular uptake in normal ARPE-19 cells (normal culture medium, FITC-labelled Gap19 100 μM): undetectable
